# Measurements published in ChEMBL document CHEMBL1152300, “Ligand specificity of constitutive androstane receptor as probed by induced-fit docking and mutagenesis” (J Med Chem, 2008).
# Assays:
# [1] = target: T1, Nuclear receptor subfamily 1 group I member 3 (Mus musculus, UniProt O35627, S251L); test: Effect on steroid receptor coactivator 1 binding to mouse CAR S251L mutant […] at 10 uM by yeast two-hybrid assay; type: cell-based; settings: read-out: Activity
# Outline: (§1)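 Yeast two-hybrid assay. Yeast co-expressing wild-type or mutant mouse CAR LBD and the SRC-1 partner were selected on SD plates lacking leucine and tryptophan. Random colonies were pooled and amplified, then treated with DMSO or test chemical for 3.5 h. β-galactosidase activity was normalized to cell density and set relative to wild-type mCAR + SRC-1 with DMSO (=100). Mean ± standard deviation of two determinations, each in triplicate.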
# [2] = target: T2, Nuclear receptor subfamily 1 group I member 3 (Mus musculus, UniProt O35627, L212A); test: Activation of mouse CAR L212A mutant expressed in HEK293 cells at 10 uM by mammalian one-hybrid assay; type: cell-based; settings: hek293, 10 µM
# T2 sequence (O35627 whole entry L212A): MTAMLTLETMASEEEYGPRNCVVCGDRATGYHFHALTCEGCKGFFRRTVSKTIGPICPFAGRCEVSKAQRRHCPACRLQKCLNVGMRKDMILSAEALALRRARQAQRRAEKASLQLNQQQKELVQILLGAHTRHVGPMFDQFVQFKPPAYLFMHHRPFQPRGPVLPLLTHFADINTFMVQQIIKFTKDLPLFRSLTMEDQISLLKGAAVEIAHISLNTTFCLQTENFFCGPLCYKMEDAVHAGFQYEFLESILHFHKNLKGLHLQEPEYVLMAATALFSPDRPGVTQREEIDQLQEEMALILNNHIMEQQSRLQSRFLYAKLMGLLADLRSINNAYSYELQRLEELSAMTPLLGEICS
# [3] = target: T3, Nuclear receptor subfamily 1 group I member 3 (Mus musculus, UniProt O35627); test: Enhancement of steroid receptor coactivator 1 binding to wild type mouse CAR expressed in HEK293 cells at 2 uM by yeast two-hybrid assay; settings: hek293, 2 µM
# T3 sequence (O35627 whole entry): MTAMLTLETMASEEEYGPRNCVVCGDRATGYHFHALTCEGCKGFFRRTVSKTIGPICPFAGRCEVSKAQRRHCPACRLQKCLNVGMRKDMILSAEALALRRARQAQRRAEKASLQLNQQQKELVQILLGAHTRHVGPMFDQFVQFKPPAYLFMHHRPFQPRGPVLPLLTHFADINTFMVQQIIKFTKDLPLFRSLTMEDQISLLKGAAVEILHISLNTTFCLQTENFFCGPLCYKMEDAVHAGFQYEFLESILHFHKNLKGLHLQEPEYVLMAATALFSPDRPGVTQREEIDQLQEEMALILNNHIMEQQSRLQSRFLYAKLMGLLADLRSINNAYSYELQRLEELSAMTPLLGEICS
# [4] = target: T4, Nuclear receptor subfamily 1 group I member 3 (Mus musculus, UniProt O35627, I252L); test: (§2) Enhancement of steroid receptor coactivator 1 binding to mouse CAR I252L mutant […] at 10 uM by yeast two-hybrid assay; type: cell-based
# T4 sequence (O35627 whole entry I252L, the tested form may be a part): as the sequence (O35627 whole entry L212A) above, with A212L, I252L counted along it
# Outline: (§3)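 Yeast two-hybrid: yeast expressing wild-type or mutant mouse CAR LBD plus SRC-1 or NCoR, selected on SD medium lacking Leu and Trp. Pooled colonies treated with DMSO or test chemical for 3.5 h. β-Galactosidase normalized to cell density. SRC-1 reference: wild-type + DMSO = 100. NCoR reference: 10 µM androstenol = 100. Mean ± SD, two independent determinations, each in triplicate.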
# [5] = target: T5, Nuclear receptor subfamily 1 group I member 3 (Mus musculus, UniProt O35627, N175A); test: Enhancement of steroid receptor co-activator 1 binding to mouse CAR N175A mutant […] at 10 uM by yeast two-hybrid assay; type: cell-based
# T5 sequence (O35627 whole entry N175A): as the sequence (O35627 whole entry L212A) above, with N175A, A212L counted along it
# [6] = target: T4, Nuclear receptor subfamily 1 group I member 3; settings: HEK293, mouse, read-out: Activity
# [7] = target: T6, Nuclear receptor subfamily 1 group I member 3 (Mus musculus, UniProt O35627, T350M); settings: HEK293, mouse, read-out: Activity
# T6 sequence (O35627 whole entry T350M): as the sequence (O35627 whole entry L212A) above, with A212L, T350M counted along it
# [8] = target: T4, Nuclear receptor subfamily 1 group I member 3; test: as §2; type: cell-based; remark: listed apart in the source
# [9] = target: T1, Nuclear receptor subfamily 1 group I member 3; test: Decrease in nuclear co-repressor receptor binding to mouse CAR S251L mutant […] at 10 uM by yeast two-hybrid assay; type: cell-based; set-up: scale not given: the % may be the effect or the level left
# [10] = target: T6, Nuclear receptor subfamily 1 group I member 3; settings: HEK293, mouse
# [11] = target: Nuclear receptor subfamily 1 group I member 3 (Mus musculus, UniProt O35627, L253F); settings: HEK293, mouse
# Nuclear receptor subfamily 1 group I member 3 (Mus musculus, UniProt O35627, L253F), sequence (O35627 whole entry L253F): as the sequence (O35627 whole entry L212A) above, with A212L, L253F counted along it
# [12] = target: Nuclear receptor subfamily 1 group I member 3 (Mus musculus, UniProt O35627, Y336A); settings: HEK293, mouse, read-out: Activity
# Nuclear receptor subfamily 1 group I member 3 (Mus musculus, UniProt O35627, Y336A), sequence (O35627 whole entry Y336A): as the sequence (O35627 whole entry L212A) above, with A212L, Y336A counted along it
# [13] = target: T7, Nuclear receptor subfamily 1 group I member 3 (Mus musculus, UniProt O35627, F171A); test: Activation of mouse CAR F171A mutant expressed in HEK293 cells at 10 uM by mammalian one-hybrid assay; type: cell-based; settings: hek293, 10 µM
# T7 sequence (O35627 whole entry F171A): as the sequence (O35627 whole entry L212A) above, with F171A, A212L counted along it
# [14] = target: T8, Nuclear receptor subfamily 1 group I member 3 (Mus musculus, UniProt O35627, T350A); test: Decrease in nuclear co-repressor receptor binding to mouse CAR T350A mutant […] at 10 uM by yeast two-hybrid assay; type: cell-based; set-up: scale not given: the % may be the effect or the level left
# T8 sequence (O35627 whole entry T350A): as the sequence (O35627 whole entry L212A) above, with A212L, T350A counted along it
# [15] = target: T3, Nuclear receptor subfamily 1 group I member 3; test: Enhancement of steroid receptor coactivator 1 binding to wild type mouse CAR expressed in HEK293 cells at 10 uM by yeast two-hybrid assay; settings: for fold induction at 10 µM: HEK293, mouse, read-out: FC
# [16] = target: T3, Nuclear receptor subfamily 1 group I member 3; test: Enhancement of steroid receptor coactivator 1 binding to wild type mouse CAR expressed in HEK293 cells at 1 uM by yeast two-hybrid assay; settings: read-out: FC
# [17] = target: T9, Nuclear receptor subfamily 1 group I member 3 (Mus musculus, UniProt O35627, L353A); test: Effect on steroid receptor coactivator 1 binding to mouse CAR L353A mutant […] at 10 uM by yeast two-hybrid assay; type: cell-based; settings: read-out: Activity; outline: as §1
# T9 sequence (O35627 whole entry L353A): as the sequence (O35627 whole entry L212A) above, with A212L, L353A counted along it
# [18] = target: T7, Nuclear receptor subfamily 1 group I member 3; settings: HEK293, mouse
# [19] = target: T8, Nuclear receptor subfamily 1 group I member 3; settings: HEK293, mouse
# [20] = target: T5, Nuclear receptor subfamily 1 group I member 3; settings: HEK293, mouse, read-out: Activity
# [21] = target: T3, Nuclear receptor subfamily 1 group I member 3; test: Increase in nuclear co-repressor receptor binding to wild type mouse CAR expressed in […] cells at 2 uM by yeast two-hybrid assay; type: cell-based; outline: as §3
# [22] = target: Nuclear receptor subfamily 1 group I member 3 (Mus musculus, UniProt O35627, H213A); settings: HEK293, mouse
# Nuclear receptor subfamily 1 group I member 3 (Mus musculus, UniProt O35627, H213A), sequence (O35627 whole entry H213A): as the sequence (O35627 whole entry L212A) above, with A212L, H213A counted along it
# [23] = target: T3, Nuclear receptor subfamily 1 group I member 3; test: Activation of wild type mouse CAR expressed in HEK293 cells at 10 uM by mammalian one-hybrid transactivation assay; settings: hek293, 10 µM
# [24] = target: T2, Nuclear receptor subfamily 1 group I member 3; test: Decrease in nuclear co-repressor receptor binding to mouse CAR L212A mutant […] at 10 uM by yeast two-hybrid assay; type: cell-based; set-up: scale not given: the % may be the effect or the level left
# [25] = target: T9, Nuclear receptor subfamily 1 group I member 3; test: Decrease in nuclear co-repressor receptor binding to mouse CAR L353A mutant […] at 10 uM by yeast two-hybrid assay; type: cell-based; settings: read-out: Activity
# Outline: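 Yeast expressing wild-type or mutant mouse CAR LBD plus NCoR, selected on SD plates lacking leucine and tryptophan. Pooled colonies treated with DMSO or compound for 3.5 h. β-Galactosidase activity normalized to cell density. Reference is 10 µM androstenol (=100). Mean ± SD of two independent determinations, each in triplicate.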
# T1 sequence (O35627 whole entry S251L, the tested form may be a part): as the sequence (O35627 whole entry L212A) above, with A212L, S251L counted along it
Compound,Activity [2] [%],FC [3],Activity [4],Activity [5],fold induction at 10 µM [15],fold induction at 1 µM [16],fold change (FC) [21],activity at 10 µM [1] [%],inhibition at 10 µM [6] [%],inhibition at 10 µM [7] [%],Activity [8],Activity [9],activity at 10 µM [11] [%],inhibition at 10 µM [12] [%],Activity [14],activity at 10 µM [17] [%],activity at 10 µM [18] [%],activity at 10 µM [19] [%],inhibition at 10 µM [20] [%],activity at 10 µM [22] [%],further results
Clc1cnc(Oc2ccc(Oc3ncc(Cl)cc3Cl)cc2)c(Cl)c1,–,2.5,–,–,2.5,2.5,–,–,–,–,–,–,–,–,–,–,–,–,–,–,–
C[C@]12CC[C@@H](O)C[C@@H]1CC[C@@H]1[C@@H]2CC[C@]2(C)C=CC[C@@H]12 [ANDROSTENOL],–,–,–,> 150%,–,–,–,< 50,< 50,≥ 50,> 150%,>= 50%,< 50,≥ 50,>= 50%,< 50,< 50,< 50,≥ 50,< 50,"Activity [24]: >= 50%; activity at 10 µM [10]: < 50%; inhibition at 10 µM [25]: ≥ 50%; Activity ([15]; mouse, hek293, 10 µM): Not Active"
COc1ccc(C(c2ccc(OC)cc2)C(Cl)(Cl)Cl)cc1 [METHOXYCHLOR],50,2.5,>= 50%,–,2.5,2.5,4,< 50,50,≥ 50,>= 50%,>= 50%,< 50,≥ 50,>= 50%,< 50,< 50,< 50,≥ 50,< 50,Activity [24]: >= 50%; activity at 10 µM [10]: < 50%; inhibition at 10 µM [25]: ≥ 50%; Activity [13]: < 50%; fold change (FC) [23]: 1.4

# Now from value to compound, other results behind:
Activity [2] [%],FC [3],Activity [4],Activity [5],fold induction at 10 µM [15],fold induction at 1 µM [16],fold change (FC) [21],Compound,activity at 10 µM [1] [%],inhibition at 10 µM [6] [%],inhibition at 10 µM [7] [%],Activity [8],Activity [9],activity at 10 µM [11] [%],inhibition at 10 µM [12] [%],Activity [14],activity at 10 µM [17] [%],activity at 10 µM [18] [%],activity at 10 µM [19] [%],inhibition at 10 µM [20] [%],activity at 10 µM [22] [%],further results
50,2.5,>= 50%,>= 50%,2.5,2.5,4,COc1ccc(C(=O)CCCc2ccccc2)cc1,< 50,50,≥ 50,> 150%,>= 50%,< 50,≥ 50,>= 50%,< 50,< 50,< 50,≥ 50,< 50,activity at 10 µM [10]: < 50%; Activity [13]: > 100%; fold change (FC) [23]: 1.4
< 50,2.5,> 50%,> 150%,2.5,2.5,4,COc1ccccc1CC(CC(=O)Cc1ccccc1)OC (stereo unspecified),< 50,< 50,≥ 50,>= 50%,>= 50%,< 50,≥ 50,>= 50%,< 50,< 50,< 50,≥ 50,< 50,Activity [24]: >= 50%; inhibition at 10 µM [25]: ≥ 50%; Activity [13]: > 100%; fold change (FC) [23]: 2
–,2.5,–,–,2.5,2.5,4,Clc1ccccc1C(c1ccccc1)(c1ccccc1)n1ccnc1 [CLOTRIMAZOLE],–,–,–,–,–,–,–,–,–,–,–,–,–,–
